# Screening results from PubChem BioAssay.
# UCH37 inh: blocks the human deubiquitinase UCH37; Q9Y5K5; purified proteasome/UCH37, Ub-AMC cleavage fluorescence; inhibition, % (concentration not given with the values); 330,000 compounds, 0.33% hits; AID 588478;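 active means mean inhibition over replicate wells above about 20%, limit read from the data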;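 further: 0% = compound-free wells with enzyme and 100% = wells lacking proteasome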
# Target sequence (Q9Y5K5 whole entry, looked up): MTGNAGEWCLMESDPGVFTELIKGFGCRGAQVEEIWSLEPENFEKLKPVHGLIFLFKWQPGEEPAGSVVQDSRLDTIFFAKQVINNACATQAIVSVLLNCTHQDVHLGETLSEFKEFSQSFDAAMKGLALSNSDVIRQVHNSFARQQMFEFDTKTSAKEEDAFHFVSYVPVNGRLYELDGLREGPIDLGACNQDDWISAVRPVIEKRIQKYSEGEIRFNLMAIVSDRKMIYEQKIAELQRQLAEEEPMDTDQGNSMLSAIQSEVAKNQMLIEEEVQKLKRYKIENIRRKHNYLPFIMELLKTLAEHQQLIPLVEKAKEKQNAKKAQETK
#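 Reagent: Ub-AMC substrate; assay system: Proteasome-associated human UCH37 deubiquitinase; controls: no-proteasome and no-compound wells; read-out: % inhibition of Ub-AMC cleavage fluorescence; timing: 30 min preincubation with enzyme, 25 min cleavage at room temperature; signal: AMC fluorescence from Ub-AMC cleavage, excitation 355 nm, emission 460 nm; buffer or medium: Tris-HCl pH 7.4 plus ovalbumin, ATP-MgCl2, DTT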
# CRFBP-R2 agonist: CRF-BP/CRF-R2 complex agonism. AID 588473. HEK293 CRF-R2/CRF-BP, calcium dye fluorescence (FLIPR); percent of saturating CRF peptide response. activation, % at 13.2 µM. 350,000 compounds, 0.46% hits;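 active means activation of at least 50%, plus an integration ratio under a set limit after plate pattern correction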;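 further: plate controls were neutral control wells without compound for no effect and CRF at EC100 for full effect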
# MIN6 prolif: induces beta-cell replication in MIN6 cells; MIN6 cells proliferation, ATPlite luminescence, 48 h; cells starved in 0.2% serum; 100% = growth in 10% serum; proliferation, % at 10 µM; 330,000 compounds, 0.29% hits;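 active means compounds whose signal lies at least 3.5 SD above the mean of all wells on their plate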;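 further: 0% = DMSO-treated cells in low-serum medium and 100% = 10% serum control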
# H9c2 protect: myocardial damage modulation in H9c2 cells; H9c2 cardiomyocytes, H2O2 injury protection, ATPLite, 2 h; protection from H2O2 cell death, % at 20 µM; 360,000 compounds, 0.63% hits; AID 588492;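 active means compounds giving at least 50% protection of heart cells from peroxide-induced death in the single-dose screen, raw or plate-pattern-corrected value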;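 further: 0% = DMSO wells with peroxide and 100% = DMSO wells without peroxide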
# hiPSC survival: hiPSC single-cell survival enhancement | 360,000 compounds, 0.044% hits | AID 602274 | ATPlite luminescence; 100% = ROCK inhibitor wells, 0% = DMSO | survival enhancement, % at 20 µM; in the data active means survival enhancement above about 18%;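 further: cells exposed to compounds for 16 hours before the ATP read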
# CRFBP-R2 block: CRF-BP/CRF-R2 complex antagonism; HEK293 CRF-R2/CRF-BP, CRF-induced calcium fluorescence; inhibition, % at 11.8 µM; 350,000 compounds, 0.59% hits;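 active means inhibition of the ligand-induced calcium signal above about 50% at the single tested concentration, limit read from the data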
# Numbers without * were called inactive; . = not tested or not shown. Only some compounds are listed: those with a hit (about 2.1% of all), similar ones and a draw of the others.
SMILES,UCH37 inh,CRFBP-R2 agonist,MIN6 prolif,H9c2 protect,hiPSC survival,CRFBP-R2 block
Cc1ccc(C2OC(=O)c3ccccc32)cc1 (stereo unspecified),6,-1,0,0,-1,16
COc1ccc(NC(=O)c2cc3c(-c4ccc(OC)c(OC)c4)nn(C)c3s2)cc1OC,-1,-1,-4,62*,-2,20
Cc1cc(C)nc(SCC(=O)NN=Cc2cccn2-c2ccc(O)cc2)n1,2,.,.,.,.,.
CC1=NN(c2ccc(C)cc2)C(=O)/C1=C/c1ccc(-c2cc([N+](=O)[O-])ccc2O)o1,3,6,-4,-14,0,47
O=C(CSc1nc2ccccc2c(=O)[nH]1)N1CCCCCC1,2,-1,-1,51*,0,-5
Cc1ncc(CO)c2cc(C(=O)Nc3ccccc3Cl)c(=Nc3cccc(C(N)=O)c3)oc12,3,0,-2,61*,0,22
O=S(=O)(O)c1cc(O)c2c(O)c(N=Nc3cc(Cl)ccc3O)c(S(=O)(=O)O)cc2c1,34*,-1,-2,-8,-1,-1
O=C(NC(=S)NNC(=O)c1cccs1)c1ccc(Br)o1,13,71*,-2,12,9,19
COc1ccc2[nH]cc(C(=O)CN3CCN(C4CCCCC4)CC3)c2c1,1,-1,-2,2,2,13
CN1CCc2c(sc(NC(=O)c3ccc(S(=O)(=O)N4CCCC4)cc3)c2C(N)=O)C1,9,28,0,10,0,-36
C=CCn1c(SCC(=O)c2ccc(O)c(O)c2)nnc1-c1ccc(C)cc1,7,-2,-3,62*,-2,-6
CC(C)(C)OC(=O)NCc1ccc(NC(=O)c2nc[nH]c2C(=O)NCCCCCCNC(=O)c2[nH]cnc2C(=O)Nc2ccc(CNC(=O)OC(C)(C)C)cc2)cc1,0,2,-6,51*,3,7
CN(C(=O)CSc1nc2c(c(=O)[nH]1)CCCC2)C1CCCCC1,3,-1,-1,63*,0,-3
CC1(C)Cc2ccccc2C(NN=Cc2ccc(Cl)cc2)=N1,6,.,.,.,.,.
O=C(Nc1ccc(F)cc1)c1nc(S(=O)(=O)Cc2ccccc2)ncc1Cl,.,-1,-7,-12,3,56*
COc1ccccc1C=NNC(=O)c1nnn(-c2nonc2N)c1CN(C)c1ccccc1,-2,.,.,.,.,.
Cc1ccc(-c2nnc(SCC(=O)NN=Cc3ccccc3C(=O)O)n2C2CCCCC2)cc1,0,.,.,.,.,.
CC(C)(C)OC(=O)NCc1ccc(NC(=O)c2nc[nH]c2C(=O)NCCN(CCNC(=O)c2[nH]cnc2C(=O)Nc2ccc(CNC(=O)OC(C)(C)C)cc2)CCNC(=O)c2[nH]cnc2C(=O)Nc2ccc(CNC(=O)OC(C)(C)C)cc2)cc1,-4,1,-2,0,0,-3
Brc1ccccc1-c1nnc(CSc2nnnn2-c2ccccc2)o1,2,0,-2,-5,1,111*
Cc1ccnc(NC(=O)c2cccc(S(=O)(=O)N3CCCC3)c2)c1,0,-1,6,-2,0,73*
CC(NC(=O)Cn1nc(C(=O)O)c2ccccc2c1=O)c1ccccc1 (stereo unspecified),1,-1,-2,81*,0,9
CC(C)(C)C1CCc2c(sc(NC(=O)C3CC=CCC3C(=O)O)c2C#N)C1 (stereo unspecified),-1,-3,-1,4,0,61*
COc1ccc(CN2C(=NC(=O)C3CC3)SC3CS(=O)(=O)CC32)cc1OC (stereo unspecified),4,1,1,-2,3,-5
Cc1ccc([N+](=O)[O-])cc1N=Nc1c(C)[nH]n(C(N)=S)c1=O,14,-1,-2,2,0,-3
Cc1sc2nc(SCC(=O)NCc3ccco3)[nH]c(=O)c2c1C,4,1,-2,60*,0,21
SMILES,UCH37 inh,CRFBP-R2 agonist,MIN6 prolif,H9c2 protect,hiPSC survival,CRFBP-R2 block
Cc1noc(C)c1CSCc1ccc(Cl)cc1,-2,-3,-2,2,3,76*
Cc1ccc(NC2=C(N3CCCCC3)C(=O)c3ccccc3C2=O)cc1,23*,0,-5,-23,-3,4
CSc1snnc1-c1ccccc1,1,2,1,3,0,-15
COc1ccccc1NS(=O)(=O)c1cc([N+](=O)[O-])ccc1NN=Cc1c(C)[nH]c2ccccc12,6,.,.,.,.,.
COc1ccc(/C=c2\s/c(=C(/C#N)C(=O)NCc3ccco3)n(-c3ccccc3)c2=O)cc1,.,25,-5,6,-2,-73
C=CCOC(=O)COc1ccc2c3c(c(=O)oc2c1)CCCC3,.,2,.,87*,-1,-6
COc1ccc(Cl)c2c1[nH]c1nc(SCc3cccnc3)nnc12,.,-1,-1,-2,0,3
COc1cc(C(=O)N/N=C/c2ccc(OC(=O)c3ccccc3Cl)cc2)ccc1O,.,0,-5,52*,1,-13
C=CCOC(=O)/C=C/C(=O)NC(N)=O,.,0,11*,1,0,4
CCCCN(C(=O)c1ccc2c(c1)S(=O)(=O)N=C1CCCCCN12)c1c(N)n(CCCC)c(=O)[nH]c1=O,-4,-1,0,2,0,96*
CCN(c1ccccc1)S(=O)(=O)c1ccc(NC(=O)c2nc(S(C)(=O)=O)ncc2Cl)cc1,.,20,-7,-18,9,3
O=C(NNC(=S)NC(=O)c1ccc(F)cc1)c1ccncc1,.,-2,-2,14,0,18
CCCCC(=O)NC(c1ccc(N(CC)CC)cc1)c1ccc2cccnc2c1O (stereo unspecified),.,0,-3,52*,0,19
COc1cccc(NC(=O)c2ccncc2)c1,0,0,0,7,-2,8
Cc1cc(C)n(N=Cc2ccco2)c(=O)c1C#N,10,.,.,.,.,.
C=CCN1C(=O)[C@H]2CCC=C[C@H]2[C@@H]1c1cccc(C)c1,24*,-6,.,-4,-1,-2
CN(C)CCN(C(=O)CN1C(=O)c2ccccc2C1=O)c1nc2cc3c(cc2s1)OCO3,1,0,6,5,0,-5
CC(C)CC1C(C#N)=C(N)SC(N)=C1C#N,5,50*,-2,-10,-2,-56
O=c1[nH]c(=S)[nH]nc1Cc1ccccc1,2,0,0,4,1,17
COc1ccc(C=NNC(=O)/C(=C\Nc2nccc(C)n2)NC(=O)c2ccccc2)cc1,3,.,.,.,.,.
O=C(O)c1cc(NC(=NS(=O)(=O)c2ccc(F)cc2)c2ccccc2)ccc1O,5,.,.,.,.,.
CCOC(=O)c1cccc2c1-c1ccccc1/C2=N/O,.,-1,-2,-9,-1,-28
C(CCc1ccccc1)=Nn1cnnc1,4,.,.,.,.,.
CCOC(=O)NN=Cc1cn(Cc2ccc(Cl)cc2)c2ccccc12,4,.,.,.,.,.
CCOc1cc2c(cc1C=O)OC(C)C2 (stereo unspecified),-21,-3,3,9,0,-10
